In ChEMBL document CHEMBL4765328 (Eur J Med Chem, 2020):
Activity calls are given as the source filed them. The calls are words filed in the database; no cut-off is given here.

How the values were obtained:
HeLa [1] = test: Antiproliferative activity against human HeLa cells assessed as inhibition of cell growth; type: functional, cell-based
In short: (§1)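 Growth inhibition of cancer cell lines read from dose-response curves; IC50 as mean ± SEM of at least three independent experiments.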

HT-29 = test: Antiproliferative activity against human HT-29 cells assessed as inhibition of cell growth; type: functional, cell-based; in short: as §1
Daoy = test: Antiproliferative activity against human Daoy cells assessed as inhibition of cell growth; type: functional, cell-based
In short: (§2)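 Compounds from 10 mM DMSO stocks; final DMSO ≤0.25%. Growth inhibition of cancer cell lines read from dose-response curves; IC50 as mean ± SEM of at least three independent experiments.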

HL-60 = test: Antiproliferative activity against human HL-60 cells assessed as inhibition of cell growth; type: functional, cell-based; in short: as §1
SEM cells = test: Antiproliferative activity against human SEM cells assessed as inhibition of cell growth; type: functional, cell-based; in short: as §2
Jurkat = test: Antiproliferative activity against human Jurkat cells assessed as inhibition of cell growth; type: functional, cell-based; in short: as §2
[2] = Inhibition of bovine brain tubulin polymerisation preincubated with compound followed by GTP addition and measured after 20 mins by turbidimetry based spectrophotometric method; type: tissue-based, Bos taurus
In short: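 Bovine brain tubulin (10 µM) in glutamate buffer, preincubated with varying compound concentrations at 30 °C, then cooled to 0 °C. GTP added to 0.4 mM final, then warmed to 30 °C in a recording spectrophotometer. Assembly followed by turbidity at 350 nm.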

Bos taurus [3] = organism: Bos taurus; test: Inhibition of [3H]colchicine binding to bovine brain tubulin at 5 uM relative to control
In short: (§3)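 [3H]colchicine binding to purified tubulin, with tubulin at 0.5 µM and colchicine at 5 µM. Compounds tested at 5 and 0.5 µM. CA-4 was run in contemporaneous experiments for comparison.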

Bos taurus [4] = organism: Bos taurus; test: Inhibition of [3H]colchicine binding to bovine brain tubulin at 0.5 uM relative to control; type: tissue-based; in short: as §3
[5] = Cytotoxicity against human PBL assessed as inhibition of cell growth; type: cell-based; conditions: peripheral blood lymphocytes (PBL)
In short: (§4)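 Peripheral blood lymphocytes from healthy donors, tested either unstimulated or stimulated with PHA; DMSO ≤0.25% final. Values are mean ± SEM of three separate experiments.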

[6] = Cytotoxicity against PHA-stimulated human PBL assessed as inhibition of cell growth; type: cell-based; conditions: PHA-stimulated peripheral blood lymphocytes (PBL); in short: as §4
[7] = Cytotoxicity against normal human astrocytes assessed as inhibition of cell growth; type: cell-based, Astrocyte
HeLa [8] = test: Induction of microtubule network depolymerization in human HeLa cells assessed as appearance of disorganised microtubules at 10 nM after 24 hrs by immunofluorescence staining based confocal microscopic analysis; type: cell-based
In short: (§5)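 HeLa cells treated 24 h at 10, 50 or 100 nM. They were then fixed in cold 4% formaldehyde for 15 min and stained with anti-β-tubulin for 2 h at room temperature. Alexa 488 secondary and DAPI counterstain followed; imaged by confocal microscopy at 20X.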

HeLa [9] = test: Induction of microtubule network depolymerization in human HeLa cells assessed as appearance of disorganised microtubules at 50 nM after 24 hrs by immunofluorescence staining based confocal microscopic analysis; type: cell-based; in short: as §5
HeLa [10] = test: Induction of microtubule network depolymerization in human HeLa cells assessed as appearance of disorganised microtubules at 100 nM after 24 hrs by immunofluorescence staining based confocal microscopic analysis; type: cell-based; in short: as §5
HeLa [11] = test: Induction of apoptosis in human HeLa cells assessed as viable cells at 10 nM measured after 24 hrs by Annexin V-FITC/propidium iodide staining based flow cytometry (reference value: 97.28 %); type: functional; conditions: read-out: Activity
HeLa [12] = test: Induction of apoptosis in human HeLa cells assessed as early apoptotic cells at 10 nM measured after 24 hrs by Annexin V-FITC/propidium iodide staining based flow cytometry (reference value: 0.96 %); type: functional
HeLa [13] = test: Induction of apoptosis in human HeLa cells assessed as late apoptotic cells at 10 nM measured after 24 hrs by Annexin V-FITC/propidium iodide staining based flow cytometry (reference value: 1.22 %); type: functional
HeLa [14] = test: Induction of apoptosis in human HeLa cells assessed as necrotic cells at 10 nM measured after 24 hrs by Annexin V-FITC/propidium iodide staining based flow cytometry (reference value: […]); type: functional
HeLa [15] = test: Induction of apoptosis in human HeLa cells assessed as viable cells at 10 nM measured after 48 hrs by Annexin V-FITC/propidium iodide staining based flow cytometry (reference value: 97.28 %); type: functional; conditions: read-out: Activity
HeLa [16] = test: Induction of apoptosis in human HeLa cells assessed as early apoptotic cells at 10 nM measured after 48 hrs by Annexin V-FITC/propidium iodide staining based flow cytometry (reference value: 0.96 %); type: functional
HeLa [17] = test: Induction of apoptosis in human HeLa cells assessed as late apoptotic cells at 10 nM measured after 48 hrs by Annexin V-FITC/propidium iodide staining based flow cytometry (reference value: 1.22 %); type: functional
HeLa [18] = test: Induction of apoptosis in human HeLa cells assessed as necrotic cells at 10 nM measured after 48 hrs by Annexin V-FITC/propidium iodide staining based flow cytometry (reference value: […]); type: functional
HeLa [19] = test: Induction of mitochondrial membrane potential loss in human HeLa cells assessed as cells with depolarized mitochondrial membrane at 10 nM after 24 hrs by JC-1 dye-based flow cytometric analysis (reference value: 7.8 %); type: functional
HeLa [20] = test: Induction of mitochondrial membrane potential loss in human HeLa cells assessed as cells with depolarized mitochondrial membrane at 10 nM after 48 hrs by JC-1 dye-based flow cytometric analysis (reference value: 7.8 %); type: functional
HeLa [21] = test: Induction of mitochondrial membrane potential loss in human HeLa cells assessed as cells with polarized mitochondrial membrane at 10 nM after 24 hrs by JC-1 dye-based flow cytometric analysis (reference value: 92.0 %); type: functional
HeLa [22] = test: Induction of mitochondrial membrane potential loss in human HeLa cells assessed as cells with polarized mitochondrial membrane at 10 nM after 48 hrs by JC-1 dye-based flow cytometric analysis (reference value: 92.0 %); type: functional
[23] = Antitumor activity mouse E0771 cells implanted in C57BL/6 mouse assessed as reduction tumor growth at 30 mg/kg, ip administered every other day relative to control; type: functional, EO771; design: scale not given: the % may be the effect or the level left
In short: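 Female C57BL/6 mice, seven weeks old, injected orthotopically into the mammary fat pad with 4 × 10^5 E0771 cells. Palpable tumours randomised into groups, dosed intraperitoneally every other day in DMSO vehicle, 100 µL final volume; vehicle-only controls. Caliper volume V=(D×d²)/2, tumour weight taken at end; n=5 mice/group; body weight monitored; two-way ANOVA with Bonferroni.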

| Structure (SMILES) | IC50 (HeLa [1]) [nM] | IC50 (HT-29) [nM] | IC50 (Daoy) [nM] | IC50 (HL-60) [nM] | IC50 (SEM cells) [nM] | IC50 (Jurkat) [nM] | IC50 [2] [nM] | inhibition (Bos taurus [3]) [%] | inhibition (Bos taurus [4]) [%] | also measured |
| --- | --- | --- | --- | --- | --- | --- | --- | --- | --- | --- |
| CCOc1cccc2c(C(=O)c3cc(OC)c(OC)c(OC)c3)c(N)oc12 | 1250 | 910 | 1670 | 428 | 385 | 390 |  |  |  |  |
| COc1cc(C(=O)c2c(N)oc3cc(O)ccc23)cc(OC)c1OC | 591 | 3420 | 428 | 285 | 371 | 299 |  |  |  |  |
| COc1ccc2c(N)c(C(=O)c3cc(OC)c(OC)c(OC)c3)oc2c1 | 6.2 | 787 | 5 | 3.5 | 3.6 | 3.1 |  |  |  |  |
| CCCOc1ccc2c(C(=O)c3cc(OC)c(OC)c(OC)c3)c(N)oc2c1 | 22.7 | 17.7 | 4.4 | 41.7 | 29.7 | 27.2 | 510 | 91 | 42 |  |
| COc1cc(C(=O)c2c(N)oc3ccc(N)cc23)cc(OC)c1OC | 635 | 790 | 494 | 413 | 259 | 399 |  |  |  |  |
| COc1cc(C(=O)c2c(N)oc3cc(C)ccc23)cc(OC)c1OC | 1.1 | 0.6 | 0.34 | 3.5 | 0.3 | 0.33 | 390 | 97 | 74 | GI50 [5]: > 10000 nM; GI50 [6]: > 10000 nM; GI50 [7]: > 10000 nM; Activity (HeLa [8]): Active; Activity (HeLa [9]): Active; Activity (HeLa [10]): Active; viability at 0.01 µM (HeLa [11]): 74.4%; Activity (HeLa [12]): 10.95%; Activity (HeLa [13]): 2.51%; Activity (HeLa [14]): 12.11%; viability at 0.01 µM (HeLa [15]): 26.4%; Activity (HeLa [16]): 37.13%; Activity (HeLa [17]): 9.35%; Activity (HeLa [18]): 27.08%; Activity (HeLa [19]): 24.8%; Activity (HeLa [20]): 42.6%; Activity (HeLa [21]): 74.9%; Activity (HeLa [22]): 57.3% |
| COc1ccc(/C=C\c2cc(OC)c(OC)c(OC)c2)cc1O [COMBRETASTATIN A4] |  |  | 12.3 |  |  | 0.8 |  | 97 | 82 |  |
| COc1ccc2oc(N)c(C(=O)c3cc(OC)c(OC)c(OC)c3)c2c1 | 56 | 62.9 | 36.2 | 36.2 | 38.9 | 29.2 | 500 | 73 |  |  |
| COc1cc(C(=O)c2c(N)oc3c(OC)cccc23)cc(OC)c1OC | 496 | 477 | 345 | 233 | 285 | 333 |  |  |  |  |
| COc1cc(C(=O)c2c(N)oc3cc(OCc4ccccc4)ccc23)cc(OC)c1OC | 9670 | 8680 | > 10000 | 7060 | 3680 | 4390 |  |  |  |  |
| COc1cc(C(=O)c2c(N)oc3cc(F)ccc23)cc(OC)c1OC | 591 | 682 | 846 | 413 | 333 | 299 |  |  |  |  |
| COc1cc(C(=O)c2c(N)oc3cc(Br)ccc23)cc(OC)c1OC | 4.5 | 5.4 | 2.5 | 5.6 | 3.5 | 2.8 | 570 | 92 | 56 |  |
| COc1ccc2c(C(=O)c3cc(OC)c(OC)c(OC)c3)c(N)oc2c1 | 2.9 | 5.6 | 0.3 | 3 | 4.1 | 2.7 | 480 | 99 | 79 |  |
| COc1cc(C(=O)c2c(N)oc3cccc(OC)c23)cc(OC)c1OC | 5220 | 6510 | 3950 | 4890 | 4560 | 2760 |  |  |  |  |
| COc1cc(C(=O)c2c(N)oc3ccccc23)cc(OC)c1OC | 413 | 591 | 371 | 339 | 250 | 385 |  |  |  |  |
| COc1cc(C(=O)c2c(N)oc3c(O)c(OC)ccc23)cc(OC)c1OC | 15.3 | 424 | 0.32 | 2.8 | 259 | 0.34 | 590 | 99 | 87 |  |
| COc1ccc(/C=C\c2cc(OC)c(OC)c(OC)c2)cc1OP(=O)([O-])[O-].[Na+].[Na+] [FOSBRETABULIN DISODIUM] |  |  |  |  |  |  |  |  |  | Activity [23]: 26.5% |
